Assay outcomes deposited in PubChem BioAssay by Johns Hopkins Ion Channel Center.
MrgX1 ag: activates human MrgX1 receptor signaling | Q96LB2 | MrgX1-HEK293 cells, Fluo-4 calcium fluorescence, agonist mode; active compounds read high | B-score at 10 µM | 310,000 tested, 0.44% active | AID 588627;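 active means calcium response B-score plate-corrected fluorescence ratio at least 3 library SD, with starting fluorescence B-score inside 5 SD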
Target sequence (Q96LB2 whole entry, looked up): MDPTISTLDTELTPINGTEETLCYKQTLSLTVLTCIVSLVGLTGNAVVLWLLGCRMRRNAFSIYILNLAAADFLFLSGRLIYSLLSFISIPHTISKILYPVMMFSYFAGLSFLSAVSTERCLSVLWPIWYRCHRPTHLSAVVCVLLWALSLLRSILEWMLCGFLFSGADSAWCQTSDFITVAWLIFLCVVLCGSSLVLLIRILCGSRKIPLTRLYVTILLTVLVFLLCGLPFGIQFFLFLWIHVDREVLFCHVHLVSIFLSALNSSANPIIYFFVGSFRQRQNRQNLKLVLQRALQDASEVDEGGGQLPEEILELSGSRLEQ
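Material: MrgX1-expressing HEK293 cells / Dosing: compound as first of three additions / Incubation: overnight seeding, then 1 h dark dye loading / Signal: Fluo-4 NW calcium fluorescence / Evaluation: B-scored fluorescence response ratio / Benchmarks: positive and negative control wells on each plate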
RGS4 pot: RGS4 potentiation or activation; 310,000 tested, 0.92% active; AID 463111; HEK293 M3R/inducible RGS4, carbachol calcium flux Fluo4; active compounds read low; B-score at 10 µM;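 active means B-score of the integrated calcium signal more than 4 SD below the library mean, with starting fluorescence not abnormally high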;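 further: negative B-score means reduced calcium response which marks RGS4 activation or potentiation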
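Reagent: ECmax carbachol challenge; Test system: M3R-expressing HEK293 line, RGS4 induced by doxycycline; Schedule: overnight RGS4 induction, 30 min dye load 37 °C, 20 min compound RT; Detection: calcium dye Fluo4 fluorescence; Read-out: Agonist-evoked peak-minus-minimum fluorescence over baseline, integrated ratio, B score.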
RGS4 block: inhibitors of human RGS4; P49798; HEK293 M3R/RGS4 inducible, Fluo-4 calcium flux; active compounds read high; triggered by carbachol at its EC20; B-score at 10 µM; 310,000 tested, 0.45% active; AID 463165;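 active means B-score, a plate-corrected calcium signal, over three deviations above library mean, with baseline fluorescence within five deviations of library mean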;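 further: RGS4 expression induced by doxycycline in cells with stable M3 receptor; B-score is computed from the integrated fluorescence ratio over baseline after carbachol; higher B-score means a larger calcium signal and so more RGS4 inhibition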
Target sequence (P49798 whole entry, looked up): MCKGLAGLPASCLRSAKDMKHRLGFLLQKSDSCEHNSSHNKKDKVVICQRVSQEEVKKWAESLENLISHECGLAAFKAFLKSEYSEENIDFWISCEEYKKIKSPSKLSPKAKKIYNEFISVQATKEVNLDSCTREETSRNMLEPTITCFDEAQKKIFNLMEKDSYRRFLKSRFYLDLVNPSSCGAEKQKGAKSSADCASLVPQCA
MrgX1 antagonist: blocks BAM8-22 activation of human MrgX1 receptor | Q96LB2 | MRGX1-HEK293 calcium flux, Fluo-4, BAM8-22 antagonism; active compounds read low | B-score at 10 µM | 310,000 tested, 1.3% active;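 active means calcium-response B-score plate-corrected more than 3 library SD below zero, starting fluorescence within 5 deviations, no agonist response on first addition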;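 further: peak minus trough fluorescence over baseline after final BAM8-22 challenge near maximal dose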
MrgX1 allo act: human MrgX1 positive allosteric modulation, primary screen. Q96LB2. MrgX1-HEK293, Fluo-4 calcium flux, FDSS; active compounds read high. B-score at 10 µM. 310,000 tested, 0.63% active. AID 588675;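 active means plate-corrected calcium response at least 3 library SD above typical, normal starting fluorescence, not activating the receptor alone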;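 further: compound read alongside a low EC10 to EC30 dose of BAM8-22 agonist; peak minus trough fluorescence over baseline measured at the second addition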
MrgX1 ag confirm: reconfirmed activator of human MrgX1 receptor signaling | shares compounds with MrgX1 ag | MrgX1-HEK293, Fluo-4 calcium fluorescence, FDSS | activation, % at 10 µM | 600 tested, 78% active | AID 602412;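 active means calcium signal rise, corrected for plate position, at least 3 library SD high, with starting brightness within 5 such deviations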
HEK293 Ca flux: counter-screen for MrgX1 antagonists: effect in parental HEK293 cells; shares compounds with MrgX1 antagonist; Fluo-4 calcium fluorescence, FDSS; fluorescence ratio F(max-min)/F0 at 10 µM; 4,000 tested, 2% active;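 active means duplicate-averaged calcium fluorescence ratio at least three times the standard deviation of buffer wells, a nonspecific response in parental cells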
HEK293 Ca counter: MrgX1 allosteric activator counter-screen hit in parental HEK293 cells | parental HEK293 calcium flux, Fluo-4 fluorescence ratio; active compounds read high | shares compounds with MrgX1 antagonist | fluorescence ratio F(max-min)/F0 at 10 µM | 4,000 tested, 0.4% active;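 active means calcium fluorescence ratio, averaged over duplicates, at least 3 SD of the buffer-well ratio, meaning a nonspecific response in receptor-free cells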;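 further: untransfected parental HEK293 lacking MrgX1 used as counterscreen for MrgX1 allosteric activators; fluorescence change taken during the second addition on a kinetic imager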
HEK293 Ca cntr2: counter-screen for MrgX1 activators: effect in parental HEK293 cells | shares compounds with MrgX1 antagonist | Fluo-4 calcium fluorescence (FDSS); active compounds read high | fluorescence ratio F(max-min)/F0 at 10 µM | 4,000 tested, 8.7% active | AID 624115;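 active means calcium fluorescence ratio at least three times the spread of buffer wells, meaning a non-specific response in parental cells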
Active calls of the source: *; i = inactive; x = no result shown. The list is not random: actives were taken first. Their share in the collection is about 3.5%.

SMILES	MrgX1 ag	RGS4 pot	RGS4 block	MrgX1 antagonist	MrgX1 allo act	MrgX1 ag confirm	HEK293 Ca flux	HEK293 Ca counter	HEK293 Ca cntr2
COc1ccc(C(=O)NNC(=S)NC(=O)c2ccc(OC)cc2)cc1	80.6*	i	i	i	i	411.2%*	i	i	97*
CCOC(=O)c1cnn(-c2cccc(Cl)c2)c1N	i	i	i	i	i	x	x	x	x
O=C(NNC(=S)NC(=O)c1ccccc1[N+](=O)[O-])c1ccc(Cl)cc1Cl	70.6*	i	i	i	i	218.4%*	i	i	i
Cc1ccc(-c2n[nH]c(Cc3ccccc3)n2)cc1	28.5*	i	i	i	i	96.8%*	i	i	i
COc1ccccc1N=C1NC(=O)/C(=C/c2ccc(N(C)C)cc2)S1	65.4*	i	i	i	i	i	0.217*	i	128*
CCN1C(=O)c2ccccc2S(=O)(=O)c2ccc(C(=O)NCc3cccnc3)cc21	i	i	i	i	i	x	x	x	x
O=C(N/N=C/c1ccncc1)c1ccc(COc2cccc3cccnc23)cc1	i	i	i	i	i	x	x	x	x
C=CCNC(=O)c1c(CSc2ccc(F)cc2)noc1C(=O)NCCC	i	i	i	i	i	x	x	x	x
CC(C)(C)C(=O)NC(=S)NNC(=O)c1sc2ccccc2c1Cl	142*	i	i	i	i	917.0%*	i	i	177*
CCOC(=O)N1CCN(C(=O)c2ccc3c(=O)n(Cc4ccc(Cl)cc4)c(=S)[nH]c3c2)CC1	i	i	i	i	i	x	x	x	x
O=C(CCc1ccccc1)NNC(=O)Nc1ccc(F)c(Cl)c1	i	i	i	i	i	x	x	x	x
c1csc(-c2nnc3ccccn23)c1	i	i	i	i	i	x	x	x	x
COc1cc(C#N)ccc1OCC(=O)N1CCc2ccccc2C1	50.2*	i	i	i	i	i	i	i	i
O=C(COC(=O)[C@H](Cc1ccccc1)N1C(=O)c2ccccc2C1=O)Nc1ccc2c(c1)OCO2	i	i	i	i	i	x	x	x	x
COc1cccc(C(=O)C2CCCN(C/C=C/c3ccccc3OC)C2)c1 (stereo not given)	i	i	i	i	i	x	x	x	x
COc1ccccc1N1CCN(C2CCCCC2NS(=O)(=O)c2ccc(Cl)cc2)CC1 (stereo not given)	48.1*	i	i	i	i	241.4%*	i	i	i
OCC1(CCc2ccccc2)CCN(C/C=C/c2ccccc2)CC1	i	i	i	i	i	x	x	x	x
O=C(CSc1ccc(-c2ccc(Cl)cc2)nn1)Nc1ccc2c(c1)OCCO2	i	i	i	i	i	x	x	x	x
CCc1ccc(/C=N\n2cnnc2)cc1	i	i	i	i	i	x	x	x	x
c1ccc(CCN(Cc2ccccc2)C2CCN(C3CCCC3)CC2)cc1	i	i	i	i	i	x	x	x	x
O=C(CN(c1ccc(F)cc1)S(=O)(=O)c1ccc2c(c1)OCCO2)Nc1cccnc1	39.5*	i	i	i	i	i	i	i	i
COc1ccc2c(n1)Sc1nc3ccccc3nc1N2	40*	i	i	i	i	501.1%*	0.184*	i	122*
COCCN(C(=O)CCC(=O)Nc1nccs1)C(C(=O)NCCC(C)C)c1ccc(OC)cc1 (stereo not given)	i	i	i	i	i	x	x	x	x
Cn1c(=O)c(C(=O)CN2CCN(S(=O)(=O)c3ccccc3)CC2)c(N)n(Cc2ccccc2)c1=O	38.3*	i	i	i	i	170.5%*	i	i	45.6*
O=C(Cc1c(Cl)cccc1Cl)NC1=NCCS1	i	i	i	i	i	x	x	x	x
